Experiment [1] is described as follows: inhibitors of TNFa-induced NFkB p65 translocation, primary screen, imaging, HUVEC, MLSMR starter and 10KST1 sets (AID 438;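 active = inhibition above 20% together with a positive visual image hit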;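 note: compound added about 3h40 before a 20 min TNFalpha stimulation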;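 for inhibition: signal is the nuclear over cytoplasmic p65 intensity ratio per well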). The following applies: HUVEC TNFa-induced p65 nuclear translocation; cell count: measured here: nuclei count (cytotoxicity indicator), at 2.08 µM; inhibition: at 2 µM, stronger effect = higher value, 0% TNFa-plus-vehicle, 100% no-TNFa wells.
Experiment [2] can be described thus: inhibitors of E-selectin induction by TNFa, primary screen, imaging, HUVEC, immunofluorescence, MLSMR starter and 10KST1 sets (AID 487;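 active = visually confirmed hit in the image check and inhibition above 20%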;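 for inhibition: signal is fraction of cell area covered by stained E-selectin grains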;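 for nuclei count: 100% = median nuclei count of all wells on the same plate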). The following applies: HUVEC TNFalpha-induced E-selectin immunofluorescence imaging, at 2 µM; inhibition: stronger effect = higher value; nuclei count: measured here: cell number, toxicity.
Experiment [3] in a line: DUSP6 inhibitors restoring Erk phosphorylation by chemical complementation, primary imaging in DUSP6-transfected HeLa (AID 609;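 active = compounds giving at least 50% inhibition in the cell-based MKP-3 phosphatase rescue imaging test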;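 for inhibition: phospho-Erk level distribution per well compared with pooled transfected vehicle control wells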). The following applies: HeLa MKP-3 transfected, phospho-Erk imaging KS statistic, at 10 µM, cells stimulated with TPA for 15 min.
The target of experiment [4] is Dual specificity protein phosphatase 6 (Homo sapiens) (UniProt Q16828). The experiment is described as above. The following applies: HeLa MKP-3 transfected, phospho-Erk imaging KS statistic; at 10 µM; stronger effect = higher value; cells stimulated with TPA for 15 min.
Experiment [5] addresses Voltage-gated potassium channel subunit beta-2 (Rattus norvegicus) (UniProt P62483). The experiment can be described thus: KvBeta enzyme negative modulators, primary screen, biochemical, NADPH fluorescence (AID 622;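 active = fluorescence slope higher than the sample average by over 3 SD, cut at about -0.22 in these data, passing the limit was not always enough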;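 note: slope of raw intensity against log time taken from 70 to 1610 s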). The following applies: recombinant KvBeta, 4-cyanobenzaldehyde reduction, at 10 µM, stronger effect = higher value.
Experiment [6] shares this target. The experiment can be described thus: KvBeta positive modulators, primary screen, biochemical, NADPH fluorescence (AID 623).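 Note: fluorescence intensity change per second fitted from 20 to 320 s.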 The following applies: Recombinant KvBeta, NADPH fluorescence decrease slope, 10 min; at 10 µM; stronger effect = lower value.
Experiment [7] has as its target Alpha-2C adrenergic receptor (Homo sapiens) (UniProt P18825). Put plainly: modulators of alpha2C/GIRK thallium flux, primary screen, cell-based, HEK293 alpha2C/GIRK1/2 (AID 624;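 active = fluorescence slope after compound addition differing from the mean of all screened samples at 99.7% confidence, in either direction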;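 note: slope of fluorescence ratio to pre-addition baseline per second over 15 to 24 s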). The following applies: thallium flux BTC fluorescence, at 10 µM, actives lie on both sides.
Experiment [8] can be described thus: inhibitors of larval lipid processing in zebrafish, primary screen, whole organism, PED6 fluorescence, gall bladder and intestine (AID 686;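 active = a full or partial loss of lipid-probe fluorescence in the fish gall bladder, intestine or both, judged by eye; inactive = no fluorescence loss, or compound toxic to the fish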;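 note: signal comes from phospholipase A2 cleavage of quenched PED6 carried via bile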). The following applies: Zebrafish larvae PED6 lipid processing, fluorescence scoring; screened at 20 µM (by protocol). The procedure, abridged: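 Doses: 20 µM single dose. Test system: live zebrafish larvae aged 5-7 days, whole organism. Quantity: five larvae per well. Measured by: By-eye fluorescence microscopy. Reagent: ingested quenched lipid PED6 at 100 nM. Read-out: visual per-well fluorescence inhibition score. Times: overnight exposure of larvae to compound plus PED6.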

Experiment [9] can be described thus: inhibitors of Chlamydomonas gravitaxis, primary screen, whole organism, Chlamydomonas reinhardtii, WT vs cilia-less mutant, absorbance, 96-well (AID 463189;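 active = inhibition at or above 50% relative to wild type and mutant plate controls; inactive = inhibition below 50%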;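 note: 0% = wild type cc124 cells in DMSO and 100% = ciliumless bld1 mutant cells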). The following applies: OD600 absorbance, 2 days, at 10 µM, stronger effect = higher value.
Where [10] appears, read: measured here: cell density z-score.
Setting [11] is: measured here: nuclear c-Myc green intensity z-score.
The mark [12] stands for this setting: measured here: nuclear pErk red intensity z-score, stronger effect = higher value.

The source of these data is PubChem BioAssay.

Activity calls are given as the source filed them.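 Rule for the calls, unless noted: active = NADPH fluorescence slope more negative than the mean of all samples by about 3 SD, 99.7% confidence; inactive = the rest.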

Chain of Alpha-2C adrenergic receptor (Homo sapiens) (P18825 whole entry, looked up): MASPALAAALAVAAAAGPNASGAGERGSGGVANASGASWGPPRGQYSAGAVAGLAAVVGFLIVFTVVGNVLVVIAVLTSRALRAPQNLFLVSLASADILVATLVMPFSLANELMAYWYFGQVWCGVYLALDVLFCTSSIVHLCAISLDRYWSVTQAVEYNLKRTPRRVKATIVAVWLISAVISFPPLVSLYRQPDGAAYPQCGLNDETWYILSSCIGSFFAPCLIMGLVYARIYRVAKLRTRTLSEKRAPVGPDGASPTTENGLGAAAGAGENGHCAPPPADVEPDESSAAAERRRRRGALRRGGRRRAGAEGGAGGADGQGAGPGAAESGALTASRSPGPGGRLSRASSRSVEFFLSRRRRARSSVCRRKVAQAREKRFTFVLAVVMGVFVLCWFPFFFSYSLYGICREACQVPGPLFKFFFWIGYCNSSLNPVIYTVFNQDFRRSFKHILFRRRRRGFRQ
Chain of Voltage-gated potassium channel subunit beta-2 (Rattus norvegicus) (P62483 whole entry, looked up): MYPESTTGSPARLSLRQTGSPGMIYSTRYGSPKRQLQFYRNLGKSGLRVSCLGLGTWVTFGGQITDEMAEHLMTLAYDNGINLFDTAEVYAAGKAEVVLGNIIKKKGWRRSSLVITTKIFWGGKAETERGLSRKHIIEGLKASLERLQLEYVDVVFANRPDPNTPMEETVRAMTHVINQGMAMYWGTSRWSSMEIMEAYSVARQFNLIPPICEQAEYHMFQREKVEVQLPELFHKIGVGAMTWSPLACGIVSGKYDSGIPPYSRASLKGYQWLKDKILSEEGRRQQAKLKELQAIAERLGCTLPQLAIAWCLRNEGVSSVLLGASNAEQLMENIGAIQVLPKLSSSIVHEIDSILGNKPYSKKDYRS
Chain of Dual specificity protein phosphatase 6 (Homo sapiens) (Q16828 whole entry, looked up): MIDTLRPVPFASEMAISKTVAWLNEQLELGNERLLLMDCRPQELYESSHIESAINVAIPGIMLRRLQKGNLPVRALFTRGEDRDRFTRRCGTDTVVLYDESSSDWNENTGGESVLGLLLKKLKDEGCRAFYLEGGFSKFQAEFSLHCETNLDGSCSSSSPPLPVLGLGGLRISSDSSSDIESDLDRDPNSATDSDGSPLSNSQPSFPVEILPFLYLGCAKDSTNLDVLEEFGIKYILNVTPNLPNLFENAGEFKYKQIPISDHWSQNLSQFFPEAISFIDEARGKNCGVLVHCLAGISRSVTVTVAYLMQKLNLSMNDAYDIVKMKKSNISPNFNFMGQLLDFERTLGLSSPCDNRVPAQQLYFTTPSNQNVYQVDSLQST

Regarding `N#CC1=C(N)NC(SCc2ccc(Cl)cc2)=C(C#N)C12CCCCC2`, in experiment [1], the cell count was 630. Moreover, the inhibition in experiment [1] was -23% (inactive); in experiment [2], 44.1% (inactive); in experiment [4], 1.04% (inactive); in [9], 18.9% (inactive). The nuclei count in experiment [2] was 180%. The z-score in [3] (setting [10]) is 0.0253; in experiment [3] (setting [11]) it was -0.669; in [3] (setting [12]), 0.519. For the same compound, the fluorescence slope in [5] was -0.409 (inactive). For the same compound, the NADPH fluorescence slope in experiment [6] was -5.9e-05 (inactive). Also, the slope in experiment [7] was 0.00372 (inactive). Besides, the result in experiment [8] was inactive.

Take `CCOc1ccc(-c2nnc3sc(COc4ccccc4)nn23)cc1`: the cell count in experiment [1] came to 502. In addition, the inhibition is -11.7% (inactive) in experiment [1], -288% (inactive) in experiment [2], -15% (inactive) in experiment [4] and 53.8% (active) in experiment [9]. This compound also returned a nuclei count in experiment [2] of 155%. Besides, the z-score was -0.358 in experiment [3] (setting [10]), -0.85 in [3] (setting [11]) and 1.78 in [3] (setting [12]). The fluorescence slope in [5] is -0.405 (inactive). Further, in experiment [6], the NADPH fluorescence slope was -0.000151 (inactive). In experiment [7], the slope was 0.00528 (inactive). Further, in experiment [8], the result was inactive.

Take `O=C1C(=O)N(CCN2CCOCC2)C(c2ccccn2)/C1=C(/O)c1ccc(F)cc1` (centres undefined): the cell count in experiment [1] was 368. For the same compound, the inhibition is -5.8% (inactive) in experiment [1], -3.3% (inactive) in [2], 3.66% (inactive) in experiment [4] and 38.7% (inactive) in experiment [9]. This compound displayed a nuclei count in [2] of 124%. The results for the z-score in [3] (setting [10]), in experiment [3] (setting [11]) and in [3] (setting [12]) were -0.169, 0.443 and -0.876, respectively. Further, the fluorescence slope in [5] is -0.392 (inactive). Moreover, the NADPH fluorescence slope in experiment [6] is -5.6e-05 (inactive). Moreover, the slope in experiment [7] is 0.00569 (inactive). The result in experiment [8] was inactive.

In the case of `O=C1c2ccccc2C(=O)C1c1ccc2ccccc2n1`, in experiment [1], the cell count worked out at 336. The inhibition in [1] was -17.4% (inactive); in experiment [2], -56% (inactive); in [4], -7.28% (inactive); in experiment [9], -14.2% (inactive). The same compound came in with a nuclei count in experiment [2] of 109%. In addition, the z-score in [3] (setting [10]) was -0.111; in experiment [3] (setting [11]) it was -0.223; in experiment [3] (setting [12]), 0.575. In addition, in experiment [5], the fluorescence slope is -0.43 (inactive). Further, the NADPH fluorescence slope in experiment [6] was -2.4e-05 (inactive). Also, the slope in [7] was 0.00379 (inactive). Also, in [8], the call was inactive.

For the compound `N#CC1=C(SCC(=O)c2ccc(Br)cc2)NC2=C(C(=O)CCC2)C1c1ccco1` (centres undefined), the cell count in experiment [1] was found to be 383. Also, the inhibition in [1] was -10.4% (inactive); in experiment [2] it was -96.6% (inactive); in [4], -8.59% (inactive); in experiment [9], 3.41% (inactive). The compound also showed a nuclei count in experiment [2] of 179%. The z-score in [3] (setting [10]) is 0.687; in [3] (setting [11]) it was -1.61; in experiment [3] (setting [12]), 1.14. The fluorescence slope in experiment [5] is -0.399 (inactive). For the same compound, the NADPH fluorescence slope in [6] was -0.000128 (inactive). For the same compound, in experiment [7], the slope is 0.00589 (inactive). For the same compound, the outcome in experiment [8] was inactive.

With `CC(C)Oc1ccc(/C(O)=C2/C(=O)C(=O)N(CCN3CCOCC3)C2c2ccccc2)cc1` (centres undefined), the cell count in [1] is 564. Further, the inhibition in experiment [1] is 4.6% (inactive); in experiment [2], -21.9% (inactive); in [4], -1.12% (inactive); in [9] it was 0.719% (inactive). The same compound came in with a nuclei count in [2] of 179%. For the same compound, the z-score in experiment [3] (setting [10]) was -0.496; in experiment [3] (setting [11]), -0.0457; in experiment [3] (setting [12]), 0.947. The fluorescence slope in [5] is -0.338 (inactive). Also, in experiment [6], the NADPH fluorescence slope is -1.3e-05 (inactive). The slope in experiment [7] is 0.0044 (inactive). Further, the result in [8] was inactive.

On to `CCCOc1ccc(/C(O)=C2/C(=O)C(=O)N(CCCN3CCOCC3)C2c2ccncc2)cc1` (centres undefined), for which the cell count in experiment [1] worked out at 398. Further, the inhibition in experiment [1] is -0.5% (inactive); in experiment [2], -151% (inactive); in [4], -8.27% (inactive); in experiment [9], 0.312% (inactive). The nuclei count in experiment [2] was determined as 145%. Moreover, the z-score in [3] (setting [10]) was 0.781; in experiment [3] (setting [11]), 0.803; in experiment [3] (setting [12]), -0.95. Further, the fluorescence slope in experiment [5] was -0.341 (inactive). Also, in experiment [6], the NADPH fluorescence slope was -1.2e-05 (inactive). In addition, the slope in experiment [7] was 0.0051 (inactive). In [8], the call was inactive.

`Cc1ccc(-n2c(=O)c3c4c(sc3n3c(C)nnc23)COC(C(C)C)C4)cc1` (centres undefined): in experiment [1], the cell count turned out to be 551. For the same compound, the inhibition is -2.6% (inactive) in experiment [1], -1.3% (inactive) in [2], 9.82% (inactive) in experiment [4] and 49.1% (inactive) in [9]. The compound also returned a nuclei count in [2] of 122%. The z-score was 0.656 in experiment [3] (setting [10]), -0.667 in experiment [3] (setting [11]) and -0.392 in [3] (setting [12]). In addition, the fluorescence slope in [5] was -0.411 (inactive). Also, the NADPH fluorescence slope in experiment [6] was 2.1e-05 (inactive). The slope in [7] was 0.00541 (inactive). For the same compound, the compound was classed as inactive in experiment [8].
